pEC50, pIC50, pKd: −log10 of the molar value. Calls of active or inactive are those of the source. No rule for the calls is given here.
Tests used:
HSP60/HSP10 = HSP60/HSP10 (Homo sapiens, UniProt P10809); experiment: Inhibition of human N-terminal octa-His-tagged HSP60 expressed in Escherichia coli Rosetta(DE3) pLysS/human HSP10 expressed in Escherichia coli Rosetta(DE3) assessed as reduction in HSP60/HSP10-mediated denatured MDH refolding by measuring MDH enzyme activity using sodium mesoxalate as substrate after 40 to 60 mins by spectrometric analysis
Outline: (§1)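 Chaperonin-mediated refolding of denatured MDH, coupled to MDH enzymatic activity as the reporter. Human HSP60/10 (HSP60 without its 26-residue mitochondrial signal peptide) or E. coli GroEL/ES was used, with GroEL tetradecamer at 50 nM (700 nM subunits) during the refolding cycle. IC50s from replicate dose-response curves were averaged as logs after ROUT outlier removal.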

[1] = biological target: T1, Thiosulfate sulfurtransferase (Homo sapiens, UniProt Q16762); experiment: Inhibition of refolded rhodanese (unknown origin) preincubated with Escherichia coli GroEL/GroES for 60 mins by measuring […] after 20 to 40 mins by spectrometric analysis
T1 sequence (Q16762 whole entry): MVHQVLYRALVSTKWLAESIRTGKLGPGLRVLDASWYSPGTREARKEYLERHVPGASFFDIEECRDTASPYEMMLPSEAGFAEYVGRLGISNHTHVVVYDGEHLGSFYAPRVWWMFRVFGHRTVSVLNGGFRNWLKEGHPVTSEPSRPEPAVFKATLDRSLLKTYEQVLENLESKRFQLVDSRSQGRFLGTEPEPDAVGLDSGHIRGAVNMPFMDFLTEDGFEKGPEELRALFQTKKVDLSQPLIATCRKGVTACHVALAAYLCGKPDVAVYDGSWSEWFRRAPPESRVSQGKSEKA

Staphylococcus aureus = experiment: Antibacterial activity against multidrug resistant Staphylococcus aureus ATCC BAA-44 after 6 to 8 hrs; format: functional, organism-based
[2] = Cytotoxicity against human THLE3 cells after 48 hrs by Alamar blue assay; format: cell-based
Outline: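 THLE-3 cells, grown in BEBM with the BEGM kit and 10% FBS, were seeded at 1,500 cells/well and allowed 24 h at 37°C, 5% CO2. Compounds were then added at 100 µM to 46 nM final (3-fold steps, 0.1% DMSO) for 48 h. […] CC50 is the log-average of at least triplicate runs.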

[3] = Inhibition of refolded MDH (unknown origin) preincubated with Escherichia coli GroEL/GroES for 45 mins using sodium mesoxalate as substrate by spectrometric analysis; parameters: species or system Homo sapiens; outline: as §1
Acinetobacter baumannii = experiment: Antibacterial activity against Acinetobacter baumannii ATCC 19606 after 24 hrs; format: functional, organism-based; conditions: for Activity: ATCC 19606 = CIP 70.34 = JCM 6841
Outline: (§2)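 Stagnant liquid-culture proliferation assay at 37°C in broth cation-adjusted with 25 mg/L Ca²⁺ and 12.5 mg/L Mg²⁺, with compounds stamped into the wells. […] OD600 turbidity was read at 6–8 h (K. pneumoniae, E. cloacae, P. aeruginosa) or 24 h (A. baumannii). EC50 came from non-linear regression, averaged in log form over replicates.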

Enterobacter cloacae = experiment: Antibacterial activity against Enterobacter cloacae subsp. cloacae ATCC 13047 after 6 to 8 hrs; format: functional, organism-based; outline: as §2
Pseudomonas aeruginosa = experiment: Antibacterial activity against Pseudomonas aeruginosa ATCC 10145 after 6 to 8 hrs; format: functional, organism-based; outline: as §2
Klebsiella pneumoniae = experiment: Antibacterial activity against Klebsiella pneumoniae ATCC 13883 after 6 to 8 hrs; format: functional, organism-based; outline: as §2
E. coli GroEL/ES [4] = biological target: T2, E. coli GroEL/ES (Escherichia coli, UniProt P0A6F5); experiment: Inhibition of Escherichia coli GroEL expressed in Escherichia coliDH5alpha/Escherichia coli GroES expressed in Escherichia coli BL21 (DE3) assessed as reduction in GroEL/GroES-mediated denatured MDH refolding by measuring MDH enzyme activity using sodium mesoxalate as substrate after 20 to 40 mins by spectrometric analysis
Outline: (§3)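 Coupled refolding assay: denatured rhodanese or MDH refolded by GroEL/ES (50 nM GroEL tetradecamer, 700 nM subunits), read-out via enzymatic activity of refolded substrate; counter-screened against native enzyme activity. IC₅₀ as back-calculated mean of log-transformed replicate values.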

[5] = Binding affinity to Escherichia coli GroEL expressed in Escherichia coli DH5alpha by ITC assay
Outline: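 ITC at 20°C: 400 µM GroEL (monomer) in syringe titrated into 50 µM compound in cell, matched buffer 20 mM HEPES pH 7.4, 50 mM KCl, 10 mM MgCl₂, 1% DMSO; 0.4 µL first injection discarded, then 2.0 µL injections at 3-min intervals, 600 rpm. Single-site fit gave Kd, n, ΔH, ΔS; five or six replicates.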

E. coli GroEL/ES [6] = biological target: T2, E. coli GroEL/ES; experiment: Inhibition of Escherichia coli GroEL expressed in Escherichia coli DH5alpha/Escherichia coli GroES expressed in Escherichia coli BL21 (DE3) assessed as reduction in GroEL/GroES-mediated denatured rhodanese refolding by measuring rhodanese enzyme activity after 45 mins by spectrometric analysis; outline: as §3
[7] = Selectivity index, ratio of CC50 for human THLE3 cells to EC50 for multidrug resistant Staphylococcus aureus ATCC BAA-44; format: toxicity; conditions: read-out: Ratio CC50/EC50

Chain of HSP60/HSP10 (P10809 whole entry): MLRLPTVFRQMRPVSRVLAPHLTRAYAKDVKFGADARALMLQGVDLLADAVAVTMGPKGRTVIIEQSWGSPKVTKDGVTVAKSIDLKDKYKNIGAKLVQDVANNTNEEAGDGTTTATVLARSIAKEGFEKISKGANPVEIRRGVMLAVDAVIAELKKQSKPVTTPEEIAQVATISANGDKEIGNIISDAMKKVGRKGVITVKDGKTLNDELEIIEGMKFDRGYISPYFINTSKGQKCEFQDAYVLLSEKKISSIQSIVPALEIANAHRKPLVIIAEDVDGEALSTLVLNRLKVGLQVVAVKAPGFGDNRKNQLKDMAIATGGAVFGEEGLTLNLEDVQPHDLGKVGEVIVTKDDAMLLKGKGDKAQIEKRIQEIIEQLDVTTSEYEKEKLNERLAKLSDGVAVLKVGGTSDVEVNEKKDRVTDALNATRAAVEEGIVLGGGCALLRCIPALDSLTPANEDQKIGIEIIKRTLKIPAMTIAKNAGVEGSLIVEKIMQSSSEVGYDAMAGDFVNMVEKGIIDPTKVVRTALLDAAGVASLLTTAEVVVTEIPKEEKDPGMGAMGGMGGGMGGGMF
Chain of HSP60/HSP10 (P61604 whole entry, further chain): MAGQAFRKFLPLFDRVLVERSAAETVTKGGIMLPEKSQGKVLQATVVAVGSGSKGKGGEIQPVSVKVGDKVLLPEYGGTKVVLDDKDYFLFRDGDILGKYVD
T2 sequence (P0A6F5 whole entry, looked up): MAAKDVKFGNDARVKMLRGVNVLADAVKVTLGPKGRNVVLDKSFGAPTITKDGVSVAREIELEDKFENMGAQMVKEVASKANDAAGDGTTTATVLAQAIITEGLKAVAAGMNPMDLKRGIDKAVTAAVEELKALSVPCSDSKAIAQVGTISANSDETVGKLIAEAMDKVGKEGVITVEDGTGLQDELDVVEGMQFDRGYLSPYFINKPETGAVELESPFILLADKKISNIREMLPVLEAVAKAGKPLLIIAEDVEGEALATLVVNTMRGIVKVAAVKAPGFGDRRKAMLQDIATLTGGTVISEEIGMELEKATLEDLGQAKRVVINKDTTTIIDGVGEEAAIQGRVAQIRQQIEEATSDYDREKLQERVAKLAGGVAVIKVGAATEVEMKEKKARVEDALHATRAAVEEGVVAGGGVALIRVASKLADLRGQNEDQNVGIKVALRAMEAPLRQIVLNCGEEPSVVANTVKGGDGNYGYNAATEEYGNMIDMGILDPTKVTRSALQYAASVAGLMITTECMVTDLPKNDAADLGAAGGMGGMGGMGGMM

Compound	pIC50 (HSP60/HSP10)	pIC50 [1]	pEC50 (Staphylococcus aureus)	CC50 at 48 h [2] [µM]	pIC50 [3]	Activity (Acinetobacter baumannii)	Activity (Enterobacter cloacae)	Activity (Pseudomonas aeruginosa)	Activity (Klebsiella pneumoniae)	further results
O=S(=O)(Nc1ccc2oc(-c3ccc(NS(=O)(=O)c4cccc5nonc45)cc3)nc2c1)c1ccc(Cl)s1	4.96	4.14	5.35	69	< 4.20					
O=S(=O)(Nc1ccc(-c2nc3cc(NS(=O)(=O)c4cccc(C(F)(F)F)c4)ccc3o2)cc1)c1cccc(C(F)(F)F)c1	4.24	< 4.00	5.70	24	< 4.20	inactive	inactive	inactive	inactive	
O=S(=O)(Nc1ccc(-c2nc3cc(NS(=O)(=O)c4ccc(Cl)cc4)ccc3o2)cc1)c1ccc(Cl)cc1		< 4.00	5.46	18	< 4.20	inactive	inactive	inactive	inactive	
O=S(=O)(Nc1ccc(-c2nc3cc(NS(=O)(=O)c4ccc(Cl)s4)ccc3o2)cc1)c1cccc(C(F)(F)F)c1		< 4.00	5.64	27	< 4.20					
O=[N+]([O-])c1ccc(S(=O)(=O)Nc2ccc(-c3nc4cc(NS(=O)(=O)c5ccc([N+](=O)[O-])cc5)ccc4o3)cc2)cc1	4.29	< 4.00	5.14	47	< 4.20	inactive	inactive	inactive	inactive	
O=S(=O)(Nc1ccc2oc(-c3ccc(NS(=O)(=O)c4ccc(Cl)s4)cc3)nc2c1)c1cccc(C(F)(F)F)c1	5.30	< 4.00	5.96	36	4.37					pIC50 (E. coli GroEL/ES [4]): 5.17
O=S(=O)(Nc1ccc(-c2nc3cc(NS(=O)(=O)c4ccc(Cl)s4)ccc3o2)cc1)c1ccc(Cl)s1	5.23	< 4.00	5.34	49	4.28					
O=S(=O)(Nc1ccc2oc(-c3ccc(NS(=O)(=O)c4ccc(Cl)s4)cc3)nc2c1)c1ccc(Cl)c(C(F)(F)F)c1	5.62	< 4.00	5.66	27	4.40					
NCc1ccc(S(=O)(=O)Nc2ccc3oc(-c4ccc(NS(=O)(=O)c5ccc(Cl)s5)cc4)nc3c2)cc1										pIC50 (E. coli GroEL/ES [4]): 5.51; pKd [5]: 6.82
COC(=O)c1ccccc1S(=O)(=O)Nc1ccc(-c2nc3cc(NS(=O)(=O)c4ccccc4C(=O)OC)ccc3o2)cc1						inactive	inactive	inactive	inactive	
N#Cc1ccc(S(=O)(=O)Nc2ccc(-c3nc4cc(NS(=O)(=O)c5ccc(C#N)cc5)ccc4o3)cc2)cc1						inactive	inactive	inactive	inactive	
O=S(=O)(Nc1ccc(-c2nc3cc(NS(=O)(=O)c4cccc(F)c4)ccc3o2)cc1)c1cccc(F)c1						inactive	inactive	inactive	inactive	
N#Cc1ccccc1S(=O)(=O)Nc1ccc(-c2nc3cc(NS(=O)(=O)c4ccccc4C#N)ccc3o2)cc1						inactive	inactive	inactive	inactive	
O=S(=O)(Nc1ccc(-c2nc3cc(NS(=O)(=O)c4ccc5nsnc5c4)ccc3o2)cc1)c1ccc2nsnc2c1						inactive	inactive	inactive	inactive	
N#Cc1cccc(S(=O)(=O)Nc2ccc(-c3nc4cc(NS(=O)(=O)c5cccc(C#N)c5)ccc4o3)cc2)c1						inactive	inactive	inactive	inactive	
COc1ccc(S(=O)(=O)Nc2ccc(-c3nc4cc(NS(=O)(=O)c5ccc(OC)cc5)ccc4o3)cc2)cc1						inactive	inactive	inactive	inactive	
O=S(=O)(Nc1ccc(-c2nc3cc(NS(=O)(=O)c4ccccc4C(F)(F)F)ccc3o2)cc1)c1ccccc1C(F)(F)F						inactive	inactive	inactive	inactive	
Nc1ccccc1S(=O)(=O)Nc1ccc(-c2nc3cc(NS(=O)(=O)c4ccccc4N)ccc3o2)cc1						inactive	inactive	inactive	inactive	
O=[N+]([O-])c1cc(S(=O)(=O)Nc2ccc3oc(-c4ccc(NS(=O)(=O)c5ccc(Cl)s5)cc4)nc3c2)ccc1Cl	6.00	< 4.00	6.01	11	4.43					pIC50 (E. coli GroEL/ES [6]): 6.00
O=S(=O)(Nc1ccc(-c2nc3cc(NS(=O)(=O)c4cccs4)ccc3o2)cc1)c1cccs1						inactive	inactive	inactive	inactive	
O=S(=O)(Nc1ccc(-c2nc3cc(NS(=O)(=O)c4ccccc4O)ccc3o2)cc1)c1ccccc1O						inactive	inactive	inactive	inactive	
O=S(=O)(Nc1ccc(-c2nc3cc(NS(=O)(=O)c4ccc(C(F)(F)F)cc4)ccc3o2)cc1)c1ccc(C(F)(F)F)cc1						inactive	inactive	inactive	inactive	
CS(=O)(=O)Nc1ccc(-c2nc3cc(NS(C)(=O)=O)ccc3o2)cc1						inactive	inactive	inactive	inactive	
O=S(=O)(Nc1ccc(-c2nc3cc(NS(=O)(=O)c4ccc(Cl)s4)ccc3o2)cc1)c1ccc(Cl)c(C(F)(F)F)c1	5.21	< 4.00	5.70	22	< 4.20					pEC50 (Acinetobacter baumannii; ATCC 19606 = CIP 70.34 = JCM 6841, 24 h): 4.43
O=S(=O)(Nc1ccc(-c2nc3cc(NS(=O)(=O)c4ccccc4Cl)ccc3o2)cc1)c1ccccc1Cl						inactive	inactive	inactive	inactive	
Cc1ccccc1S(=O)(=O)Nc1ccc(-c2nc3cc(NS(=O)(=O)c4ccccc4C)ccc3o2)cc1						inactive	inactive	inactive	inactive	
O=S(=O)(Nc1ccc2oc(-c3ccc(NS(=O)(=O)c4ccc(Cl)s4)cc3)nc2c1)c1ccc(Cl)c(Cl)c1	5.33	< 4.00	6.28	24	< 4.20					selectivity ratio [7]: 46; pIC50 (E. coli GroEL/ES [6]): 5.19; pIC50 (E. coli GroEL/ES [4]): 5.29
O=S(=O)(Nc1ccc(-c2nc3cc(NS(=O)(=O)c4cccc(Cl)c4)ccc3o2)cc1)c1cccc(Cl)c1						inactive	inactive	inactive	inactive	
